Results published in ChEMBL document CHEMBL1671680, “Pradimicin S, a highly soluble nonpeptidic small-size carbohydrate-binding antibiotic, is an anti-HIV drug lead for both microbicidal and systemic use” (Antimicrob Agents Chemother, 2010).
Active and inactive are the calls of the source. No cut-off for these calls is given here.

Experiments:
[1] = test system: PBMC; experiment: Immunostimulatory activity against human PBMC assessed as IL-9 production at 21 uM after 72 hrs; type: functional, cell-based
Summary of the method: (§1)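 Unstimulated PBMCs and PHA-blasts from three donors, in three independent experiments, cultured with test compound at 20 μg/ml (21 or 22 μM). Supernatants collected after 72 h. The cytokine profile was read on a Bio-Plex 27-plex human cytokine bead immunoassay, using beads coupled to cytokine-specific monoclonal antibodies and run per the kit instructions.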

[2] = test system: Human immunodeficiency virus 1; experiment: Ratio of EC90 to EC50 for X4 tropic HIV-1 clade D isolate UG270 infected in human PBMC; type: functional
Summary of the method: (§2)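 PBMCs from healthy donors were PHA-stimulated (2 μg/ml, 3 days, 37°C), then seeded at 0.5 × 10^6 per well with compound dilutions in RPMI 1640 with 10% FCS and IL-2 (25 U/ml). Virus was added at 250 pg p24 or p27/ml final. On day 12, supernatant HIV-1 p24 or HIV-2 p27 was measured by ELISA, giving EC50 and EC90.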

[3] = test system: PBMC; experiment: Immunostimulatory activity against human PBMC assessed as IP-10 production at 22 uM after 72 hrs; type: functional, cell-based; summary of the method: as §1
[4] = test system: Human immunodeficiency virus 1; experiment: Antiviral activity against R5 tropic HIV-1 clade C isolate ETH2220 infected in human PBMC assessed as inhibition of viral replication after 12 days by ELISA; details: Human immunodeficiency virus 1, clade C isolate ETH2220, 12 days
[5] = test system: PBMC; experiment: Immunostimulatory activity against human PBMC assessed as IL-13 production at 21 uM after 72 hrs; type: functional, cell-based; summary of the method: as §1
[6] = test system: PBMC; experiment: Immunostimulatory activity against human PBMC assessed as G-CSF production at 21 uM after 72 hrs; type: functional, cell-based
Summary of the method: (§3)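 PBMCs and PHA blasts from three donors (three independent experiments) cultured with 21 μM compound; supernatants collected at 72 h; cytokines quantified with the Bio-Plex human 27-plex bead immunoassay.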

[7] = test system: Human immunodeficiency virus 1; experiment: Antiviral activity against X4 tropic HIV-1 3B infected in human PBMC assessed as inhibition of viral replication […] by ELISA; type: functional, organism-based; details: Human immunodeficiency virus 1, 3B
Summary of the method: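 PBMCs from healthy donors were stimulated with PHA (2 μg/ml) for 3 days, then seeded at 0.5 × 10^6 cells/well in RPMI 1640 with 10% FCS, IL-2 (25 U/ml) and compound. Virus was added at a final 250 pg p24/ml. Supernatant was taken at day 12 for p24 antigen ELISA.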

[8] = test system: PBMC; experiment: Immunostimulatory activity against human PBMC assessed as IL-10 production at 21 uM after 72 hrs; type: functional, cell-based; summary of the method: as §3
[9] = test system: PBMC; experiment: Immunostimulatory activity against human PBMC assessed as FGF production at 22 uM after 72 hrs; type: functional, cell-based
[10] = test system: PBMC; experiment: Immunostimulatory activity against human PBMC assessed as eotoxin production at 22 uM after 72 hrs; type: functional, cell-based
Summary of the method: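 In three independent experiments, PBMCs and PHA-blasts from three donors were cultured with compound for 72 h. Supernatants were analysed with a bead-based 27-plex human cytokine immunoassay covering interleukins, chemokines, growth factors, IFN-γ and TNF-α.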

[11] = test system: PBMC; experiment: Immunostimulatory activity against human PBMC assessed as suppression of IL-15 production at 22 uM after 72 hrs; type: functional; summary of the method: as §1
[12] = test system: PBMC; experiment: Immunostimulatory activity against human PBMC assessed as suppression of IL-4 production at 22 uM after 72 hrs; type: functional; summary of the method: as §1
[13] = test system: PBMC; experiment: Immunostimulatory activity against human PBMC assessed as suppression of G-CSF production at 22 uM after 72 hrs; type: functional; summary of the method: as §1
[14] = test system: Human immunodeficiency virus 2; experiment: Antiviral activity against HIV-2 ROD infected in human MT4 cells assessed as inhibition of virus-induced cytopathicity after 7 days by trypan blue staining; type: functional, organism-based; details: Human immunodeficiency virus 2, ISOLATE ROD, MT4, 168 h
[15] = test system: PBMC; experiment: Immunostimulatory activity against human PBMC assessed as MCP-1 production at 22 uM after 72 hrs; type: functional, cell-based; summary of the method: as §1
[16] = Binding affinity to HIV-1 HXB2 gp41 after 6 mins by SPR analysis in presence of 10 mM CaCl2; design: species or system Human immunodeficiency virus 1
[17] = test system: PBMC; experiment: Immunostimulatory activity against human PBMC assessed as MCP-1 production at 21 uM after 72 hrs; type: functional, cell-based; summary of the method: as §1
[18] = Antiviral activity against SIV mac251 infected in human Raji cells expressing DC-SIGN gene assessed as inhibition of virus capture by Raji cells after 60 mins by ELISA; type: functional, cell-based, Simian immunodeficiency virus - mac; details: Simian immunodeficiency virus, 251, Raji, 1 h
[19] = test system: Human immunodeficiency virus 1; experiment: Antiviral activity against R5 tropic HIV-1 clade F isolate BZ163 infected in human PBMC assessed as inhibition of viral replication after 12 days by ELISA; details: Human immunodeficiency virus 1, clade F isolate BZ163, 12 days
[20] = test system: PBMC; experiment: Immunostimulatory activity against human PBMC assessed as GM-CSF production at 21 uM after 72 hrs; type: functional, cell-based; summary of the method: as §3
[21] = test system: PBMC; experiment: Immunostimulatory activity against human PBMC assessed as G-CSF production at 22 uM after 72 hrs; type: functional, cell-based
[22] = test system: PBMC; experiment: Immunostimulatory activity against human PBMC assessed as suppression of G-CSF production at 21 uM after 72 hrs; type: functional; summary of the method: as §1
[23] = test system: PBMC; experiment: Immunostimulatory activity against human PBMC assessed as TNF-alpha production at 21 uM after 72 hrs; type: functional, cell-based; summary of the method: as §1
[24] = test system: Human immunodeficiency virus 1; experiment: Ratio of EC90 to EC50 for R5 tropic HIV-1 clade A isolate UG273 infected in human PBMC; type: functional; summary of the method: as §2
[25] = test system: PBMC; experiment: Immunostimulatory activity against human PBMC assessed as suppression of IL-9 production at 22 uM after 72 hrs; type: functional; summary of the method: as §1
[26] = Cytotoxicity against human CEM cells after 7 days by trypan blue staining; type: cell-based, CCRF-CEM
[27] = Cytotoxicity against human Caco2 cells after 3 to 4 days; type: cell-based; details: Caco-2 cells
Summary of the method: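 Cells seeded at 20,000–75,000 per well with compound dilutions, incubated 3–4 days at 37°C, and counted on a Coulter particle counter; CC50 is the concentration inhibiting proliferation by 50%.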

[28] = test system: Human immunodeficiency virus 1; experiment: Ratio of EC90 to EC50 for R5 tropic HIV-1 clade A/E isolate ID12 infected in human PBMC; type: functional
[29] = test system: PBMC; experiment: Immunostimulatory activity against human PBMC assessed as RANTES production at 21 uM after 72 hrs; type: functional, cell-based; summary of the method: as §1
[30] = test system: Human immunodeficiency virus 1; experiment: Binding affinity to HIV-1 3B gp120 after 6 mins by SPR analysis at pH 4
[31] = test system: PBMC; experiment: Immunostimulatory activity against human PBMC assessed as IL-8 production at 22 uM after 72 hrs; type: functional, cell-based; summary of the method: as §1
[32] = test system: PBMC; experiment: Immunostimulatory activity against human PBMC assessed as suppression of IL-4 production at 21 uM after 72 hrs; type: functional; summary of the method: as §1
[33] = test system: PBMC; experiment: Immunostimulatory activity against human PBMC assessed as IL-12 production at 21 uM after 72 hrs; type: functional, cell-based; summary of the method: as §1
[34] = test system: PBMC; experiment: Immunostimulatory activity against human PBMC assessed as IL-1ra production at 21 uM after 72 hrs; type: functional, cell-based; summary of the method: as §1
[35] = test system: PBMC; experiment: Immunostimulatory activity against human PBMC assessed as IP-10 production at 21 uM after 72 hrs; type: functional, cell-based; summary of the method: as §1

Compound | Activity [1] | Ratio [2] | Activity [3] | EC50 [4] [µM] | Activity [5] | Activity [6] | EC50 [7] [µM] | Activity [8] | Activity [9] | Activity [10] | fold change (FC) [11] | fold change (FC) [12] | fold change (FC) [13] | EC50 [14] [µM] | Activity [15] | Kd [16] [µM] | Activity [17] | IC50 [18] [µM] | EC50 [19] [µM] | Activity [20] | other results
CN[C@@H]1[C@H](O[C@@H]2O[C@H](CO)[C@@H](O)[C@H](OS(=O)(=O)O)[C@H]2O)[C@@H](O)[C@H](O[C@H]2c3cc(C)c(C(=O)N[C@H](C)C(=O)O)c(O)c3-c3c(cc4c(c3O)C(=O)c3cc(OC)cc(O)c3C4=O)[C@@H]2O)O[C@@H]1C [PRADIMICIN S] | inactive | 2 | inactive | 17 | inactive | inactive | 8.5 | inactive | inactive | inactive | 2 | 2 | 2 | 4.7 | inactive | 9.93 | inactive | 16 | 17 | inactive | Activity [21]: inactive; fold change (FC) [22]: 2; Activity [23]: inactive; Ratio [24]: 2; fold change (FC) [25]: 2; CC50 at 168 h [26]: > 100 µM; CC50 [27]: > 230 µM; Ratio [28]: 2; Activity [29]: inactive; Activity [30]: Active; Activity [31]: inactive; fold change (FC) [32]: 2; Activity [33]: inactive; Activity [34]: inactive; Activity [35]: inactive
CN[C@@H]1[C@H](O[C@@H]2OC[C@@H](O)[C@H](O)[C@H]2O)[C@@H](O)[C@H](O[C@H]2c3cc(C)c(C(=O)N[C@H](C)C(=O)O)c(O)c3-c3c(cc4c(c3O)C(=O)c3cc(OC)cc(O)c3C4=O)[C@@H]2O)O[C@@H]1C [PRADIMICIN A] | inactive | 2 | inactive | 10 | inactive | inactive | 2.6 | inactive | inactive | inactive | 2 | 2 | 2 | 5 | inactive | 14.9 | inactive | 16 | 8 | inactive | Activity [21]: inactive; fold change (FC) [22]: 2; Activity [23]: inactive; Ratio [24]: 2; fold change (FC) [25]: 2; CC50 at 168 h [26]: > 100 µM; CC50 [27]: > 50 µM; Ratio [28]: 2; Activity [29]: inactive; Activity [30]: Active; Activity [31]: inactive; fold change (FC) [32]: 2; Activity [33]: inactive; Activity [34]: inactive; Activity [35]: inactive
